One data set has as its system A549. Put plainly: Antiproliferative activity against human A549 cells assessed as growth inhibition measured after 48 hrs by sulforhodamine B assay. It is filed as functional. The note with it: A549, 48 h. In a few lines:
(§1)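 NCI protocol with minor modifications. DMSO stocks at 40 mM. Cells exposed for 48 h to serial decimal dilutions, 0.001–100 µM. GI50 in µM from at least two independent experiments, with SD.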
(In SRB staining, fixed cells bind dye roughly in proportion to their protein.)

The next data set concerns HBL-100. Briefly: Antiproliferative activity against human HBL100 cells assessed as growth inhibition measured after 48 hrs by sulforhodamine B assay. Type of data set: functional. The note with it: HBL-100, 48 h. In a few lines:
as §1

Data set [1] relates to SW1573. Put plainly: Antiproliferative activity against human SW1573 cells incubated for 48 hrs in presence of P-gp and CYP3A4/5 inhibitor verapamil by sulforhodamine B assay. It is filed as functional. Conditions: SW1573, 48 h. In short, it runs like this:
(§2)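 Wild-type and P-gp-overexpressing SW1573 cells were grown in RPMI 1640 with 1 mM glutamine, 5% FBS and antibiotics at 37 °C. Cells were exposed for 48 h to serial decimal dilutions, 0.001–100 µM, with or without 10 µM verapamil. GI50 values come from at least two independent experiments, with SD.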

Data set [2] relates to WiDr. Briefly: Antiproliferative activity against human WiDr cells assessed as growth inhibition measured after 48 hrs by sulforhodamine B assay. Type of data set: functional. In a few lines:
as §1

In data set [3] the test system is SW1573. Briefly: Antiproliferative activity against human SW1573 cells over-expressing P-gp incubated for 48 hrs in absence of P-gp and CYP3A4/5 inhibitor verapamil by sulforhodamine B assay. Type of data set: functional. The note with it: SW1573, 48 h. In short, it runs like this:
as §2

Data set [4] concerns T47D. Briefly: Potency index, ratio of GI50 for CDDP to test compound GI50 for antiproliferative activity against human T47D cells. Type of data set: functional.
Data set [5] in a line: (§3) Cytotoxicity against human hTERT-BJ cells assessed as growth inhibition measured after 48 hrs by sulforhodamine B assay. Type of data set: cell-based. The note with it: hTERT-BJ cells. In a few lines:
(§4)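 NCI protocol with minor modifications. Human tumour lines or fibroblasts in RPMI 1640 with 1 mM glutamine, 5% FBS and antibiotics, 37 °C, 5% CO2, low passage. DMSO stocks at 40 mM. Cells exposed for 48 h to serial decimal dilutions, 0.001–100 µM. GI50 in µM from at least two independent experiments, with SD.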

In data set [6] the test system is T47D. Put plainly: Antiproliferative activity against human T47D cells assessed as growth inhibition measured after 48 hrs by sulforhodamine B assay. It is filed as functional. In short, it runs like this:
as §1

Data set [7] relates to HeLa. Briefly: Antiproliferative activity against human HeLa cells assessed as growth inhibition measured after 48 hrs by sulforhodamine B assay. It is filed as functional. In a few lines: as §1
Data set [8] relates to SW1573. Briefly: Resistance factor, ratio of GI50 for antiproliferative activity against human SW1573 cells over-expressing P-gp incubated for 48 hrs in absence of P-gp and CYP3A4/5 inhibitor verapamil by sulforhodamine B assay to GI50 for antiproliferative activity against human SW1573 cells incubated for 48 hrs in absence of P-gp and CYP3A4/5 inhibitor verapamil by sulforhodamine B assay. It is filed as functional. In a few lines:
(§5)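 Resistance factor: GI50 in SW1573/PGP divided by GI50 in wild-type SW1573. Both came from 48 h exposure, with or without 10 µM verapamil. GI50 values are from at least two independent experiments.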

The subject of data set [9] is SW1573. Put plainly: Antiproliferative activity against human SW1573 cells over-expressing P-gp incubated for 48 hrs in presence of P-gp and CYP3A4/5 inhibitor verapamil by sulforhodamine B assay. Type of data set: functional. Conditions: SW1573, 48 h. In short, it runs like this:
as §2

Data set [10] concerns HeLa. Briefly: Anticancer activity against human HeLa cells assessed as increase in ROS production at 1 uM measured after 48 hrs by ROS-GloTM H2O2 assay. Type of data set: functional, cell-based. In short, it runs like this:
(§6)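 HeLa cells in RPMI 1640 with 1 mM glutamine, 5% FBS and antibiotics, 37 °C, 5% CO2. Exposed to compound at 1 or 10 µM for 48 h. ROS (H2O2) read with a non-lytic, HRP-free luminescent kit per the manufacturer.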

Data set [11] relates to WiDr. Put plainly: Potency index, ratio of GI50 for CDDP to test compound GI50 for antiproliferative activity against human WiDr cells. It is filed as functional.
The subject of data set [12] is SW1573. Put plainly: Antiproliferative activity against human SW1573 cells incubated for 48 hrs in absence of P-gp and CYP3A4/5 inhibitor verapamil by sulforhodamine B assay. Type of data set: functional. The note with it: SW1573, 48 h. In a few lines: as §2
Data set [13] deals with SW1573. Briefly: Resistance factor, ratio of GI50 for antiproliferative activity against human SW1573 cells over-expressing P-gp incubated for 48 hrs in presence of P-gp and CYP3A4/5 inhibitor verapamil by sulforhodamine assay to GI50 for antiproliferative activity against human SW1573 cells incubated for 48 hrs in presence of P-gp and CYP3A4/5 inhibitor verapamil by sulforhodamine B assay. Type of data set: functional. In a few lines: as §5

The target of data set [14] is T1, Histone deacetylase 8 (Homo sapiens) (UniProt Q9BY41).
T1 sequence (whole entry): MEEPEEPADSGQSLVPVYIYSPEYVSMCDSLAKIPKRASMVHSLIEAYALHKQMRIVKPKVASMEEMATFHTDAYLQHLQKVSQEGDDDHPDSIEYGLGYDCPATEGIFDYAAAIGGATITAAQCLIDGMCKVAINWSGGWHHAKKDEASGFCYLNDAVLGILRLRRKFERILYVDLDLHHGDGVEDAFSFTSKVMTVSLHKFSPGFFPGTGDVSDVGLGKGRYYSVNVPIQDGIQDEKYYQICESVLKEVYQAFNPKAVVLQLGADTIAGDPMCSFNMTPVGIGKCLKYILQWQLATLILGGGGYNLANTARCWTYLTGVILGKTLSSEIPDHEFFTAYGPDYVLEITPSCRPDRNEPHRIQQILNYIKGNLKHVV
Put plainly: Potency index, ratio of inhibition activity of trichostatin to inhibition activity of compound HDAC8 (unknown origin).

The subject of the next data set is hTERT-BJ. Described as §3. Type of data set: cell-based. Conditions: htert-bj, 48 h. In short, it runs like this: as §4
Data set [15] in a line: Selectivity index, ratio of GI50 for Cytotoxicity against human hTERT-BJ cells to ratio of GI50 for antiproliferative activity against human A549 cells. Type of data set: toxicity, cell-based. Conditions: hTERT-BJ cells versus A549 cells, read-out: RatioGI50.
Data set [16] can be described thus: Selectivity index, ratio of GI50 for Cytotoxicity against human hTERT-BJ cells to ratio of GI50 for antiproliferative activity against human HeLa cells. It is filed as toxicity, cell-based. Conditions: hTERT-BJ cells versus HeLa cells, read-out: RatioGI50.
In data set [17] the test system is HeLa. Briefly: Anticancer activity against human HeLa cells assessed as increase in ROS production at 10 uM measured after 48 hrs by ROS-GloTM H2O2 assay. Type of data set: functional, cell-based. In short, it runs like this:
as §6

Data set [18] in a line: Selectivity index, ratio of GI50 for Cytotoxicity against human hTERT-BJ cells to ratio of GI50 for antiproliferative activity against human WiDr cells. It is filed as toxicity, cell-based. The note with it: hTERT-BJ cells versus WiDr cells, read-out: RatioGI50.
A short description of data set [19]: Selectivity index, ratio of GI50 for Cytotoxicity against human hTERT-BJ cells to ratio of GI50 for antiproliferative activity against human HBL100 cells.
A short description of data set [20]: Selectivity index, ratio of GI50 for Cytotoxicity against human hTERT-BJ cells to ratio of GI50 for antiproliferative activity against human T47D cells. It is filed as toxicity, cell-based. The note with it: hTERT-BJ cells versus T47D cells, read-out: RatioGI50.

Active and inactive are the calls of the source. The calls are words filed in the database; no cut-off is given here.

Take `CCCCNC(=[Se])Nc1ccc2c(C)cc(=O)oc2c1`: the GI50 – broadly, the concentration giving 50% growth inhibition – was 3 µM in the data set on A549; 2.3 µM in the data set on HBL-100; 2.7 µM in the data set on SW1573 [1]; 3.8 µM in the data set on WiDr [2]; 2.3 µM with SW1573 [3]; 2.9 µM in the data set with T47D [6]. The GI50 in the data set with HeLa [7] was found to be 5.2 µM; in the data set with SW1573 [9] it was 2 µM; with SW1573 [12], 3 µM. The RatioGI50 entry was “<=6” with T47D [4], 0.8 with SW1573 [8], “<=6” in the data set with WiDr [11] and 0.7 in the data set on SW1573 [13]. For the same molecule, the GI50 at 48 h in [5] worked out at 3.1 µM. The result in the data set with HeLa [10] was Active.

Regarding `Cc1cc(=O)oc2cc(NC(=[Se])Nc3ccc4c(C)cc(=O)oc4c3)ccc12`, the GI50 in the data set with A549 was found to be 3.2 µM; in the data set on HBL-100, 3.5 µM; in the data set with SW1573 [1], 9 µM; in the data set with WiDr [2], 4.5 µM; in the data set on SW1573 [3], 55 µM; in the data set on T47D [6] it was 3.6 µM. In addition, the figures for the GI50 in the data set with HeLa [7], with SW1573 [9] and with SW1573 [12] were 2.9 µM, 21 µM and 4.5 µM, respectively. Besides, the RatioGI50 result with T47D [4] was “<=6”; in the data set with SW1573 [8], 12; in the data set on WiDr [11], “<=6”; in the data set on SW1573 [13], 2.3. Besides, in data set [14], the Ratio came out at 1.65. Also, in data set [5], the GI50 at 48 h amounted to 4.9 µM. Further, the outcome in the data set with HeLa [10] was Active.

On to `CCCCOC(=[Se])Nc1ccc2c(C)cc(=O)oc2c1`, for which the 50% growth inhibitory concentration (GI50) result in the data set with hTERT-BJ is “Nd(Insoluble)”.

In the case of `Cc1cc(=O)oc2cc(NC(=[Se])Nc3ccc(Br)cc3)ccc12`, the GI50 came out at 2.7 µM in the data set with A549; 2.2 µM in the data set with HBL-100; 16 µM in the data set on SW1573 [1]; 3.5 µM in the data set with WiDr [2]; 9.6 µM in the data set on SW1573 [3]; 2.8 µM in the data set with T47D [6]. The figures for the GI50 with HeLa [7], in the data set with SW1573 [9] and with SW1573 [12] were 2.2 µM, 16 µM and 11 µM, respectively. Further, the RatioGI50 entry is “<=6” with T47D [4], 0.9 in the data set with SW1573 [8], “<=6” in the data set with WiDr [11] and 1 with SW1573 [13]. In data set [5], the 50% growth inhibitory concentration (GI50) at 48 h came out at 4.4 µM. Also, the result in the data set on HeLa [10] was Active.

In the case of `Cc1cc(=O)oc2cc(N=C=[Se])ccc12`, the selectivity ratio in data set [15], in data set [16], in [18] and in [20] was at most 14 throughout. Besides, the GI50 with A549 is 3.6 µM; in the data set with HBL-100, 5 µM; in the data set on SW1573 [1], 29 µM; with WiDr [2], 4.8 µM; with SW1573 [3], 29 µM; in the data set with T47D [6], 3.6 µM. Besides, the values for the GI50 in the data set on HeLa [7], with SW1573 [9] and in the data set on SW1573 [12] were 12 µM, 24 µM and 27 µM, respectively. Further, the 50% growth inhibitory concentration (GI50) at 48 h in [5] was determined as 50 µM. In addition, the RatioGI50 in the data set with SW1573 [8] is reported as 1.1; in data set [19], “<=14”; with SW1573 [13], 0.9. Also, the outcome in the data set with HeLa [17] was Active.
